Data from ChEMBL document CHEMBL4765301, “Discovery of novel TNNI3K inhibitor suppresses pyroptosis and apoptosis in murine myocardial infarction injury” (Eur J Med Chem, 2020).
Calls of active or inactive are those of the source. No cut-off for these calls is given here.

Tests used:
[1] = target: T1, Serine/threonine-protein kinase TNNI3K (Homo sapiens) (UniProt Q59H18); assay: Inhibition of TNNI3K (unknown origin) assessed as residual activity at 1 uM using biotinylated CTnI as substrate by HTRF analysis relative to control
T1 sequence (whole entry): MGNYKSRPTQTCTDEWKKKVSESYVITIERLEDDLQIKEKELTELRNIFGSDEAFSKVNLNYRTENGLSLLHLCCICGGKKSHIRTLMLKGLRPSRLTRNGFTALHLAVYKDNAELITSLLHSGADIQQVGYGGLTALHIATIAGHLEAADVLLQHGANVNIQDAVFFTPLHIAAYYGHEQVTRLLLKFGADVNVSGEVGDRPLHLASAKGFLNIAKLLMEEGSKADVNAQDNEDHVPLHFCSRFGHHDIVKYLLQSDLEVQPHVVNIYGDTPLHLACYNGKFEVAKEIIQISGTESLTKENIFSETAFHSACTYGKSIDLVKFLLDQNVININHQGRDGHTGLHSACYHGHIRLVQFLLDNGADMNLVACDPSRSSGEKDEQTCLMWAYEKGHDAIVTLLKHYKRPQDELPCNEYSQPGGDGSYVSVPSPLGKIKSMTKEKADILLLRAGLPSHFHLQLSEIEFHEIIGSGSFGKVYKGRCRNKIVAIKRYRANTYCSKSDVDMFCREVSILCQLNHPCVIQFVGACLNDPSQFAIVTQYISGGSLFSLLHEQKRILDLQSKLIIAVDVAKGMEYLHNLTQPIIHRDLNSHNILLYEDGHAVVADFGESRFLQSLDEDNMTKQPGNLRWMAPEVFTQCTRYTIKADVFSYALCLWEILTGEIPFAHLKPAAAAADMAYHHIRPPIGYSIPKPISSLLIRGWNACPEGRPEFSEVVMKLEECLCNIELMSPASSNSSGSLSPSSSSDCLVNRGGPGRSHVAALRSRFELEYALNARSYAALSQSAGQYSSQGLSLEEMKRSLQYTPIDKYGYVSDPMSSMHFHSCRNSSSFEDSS
In short: (§1)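 TNNI3K was assayed by HTRF using a GST-tagged TNNI3K kinase domain and a biotinylated cardiac troponin I substrate peptide, followed by the two HTRF detection reagents. Compounds were screened at 1.0 µM, then IC50s were determined.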

[2] = target: Receptor tyrosine-protein kinase erbB-2 (Homo sapiens) (UniProt P04626); assay: Inhibition of recombinant human HER2 (676 to end residues) assessed as residual activity at 1 uM using poly(Glu, Tyr) 4:1 as substrate incubated for 40 mins by [gamma-33P]-ATP scintillation counting based radiometry assay relative to control
Receptor tyrosine-protein kinase erbB-2 (Homo sapiens), sequence (P04626 whole entry): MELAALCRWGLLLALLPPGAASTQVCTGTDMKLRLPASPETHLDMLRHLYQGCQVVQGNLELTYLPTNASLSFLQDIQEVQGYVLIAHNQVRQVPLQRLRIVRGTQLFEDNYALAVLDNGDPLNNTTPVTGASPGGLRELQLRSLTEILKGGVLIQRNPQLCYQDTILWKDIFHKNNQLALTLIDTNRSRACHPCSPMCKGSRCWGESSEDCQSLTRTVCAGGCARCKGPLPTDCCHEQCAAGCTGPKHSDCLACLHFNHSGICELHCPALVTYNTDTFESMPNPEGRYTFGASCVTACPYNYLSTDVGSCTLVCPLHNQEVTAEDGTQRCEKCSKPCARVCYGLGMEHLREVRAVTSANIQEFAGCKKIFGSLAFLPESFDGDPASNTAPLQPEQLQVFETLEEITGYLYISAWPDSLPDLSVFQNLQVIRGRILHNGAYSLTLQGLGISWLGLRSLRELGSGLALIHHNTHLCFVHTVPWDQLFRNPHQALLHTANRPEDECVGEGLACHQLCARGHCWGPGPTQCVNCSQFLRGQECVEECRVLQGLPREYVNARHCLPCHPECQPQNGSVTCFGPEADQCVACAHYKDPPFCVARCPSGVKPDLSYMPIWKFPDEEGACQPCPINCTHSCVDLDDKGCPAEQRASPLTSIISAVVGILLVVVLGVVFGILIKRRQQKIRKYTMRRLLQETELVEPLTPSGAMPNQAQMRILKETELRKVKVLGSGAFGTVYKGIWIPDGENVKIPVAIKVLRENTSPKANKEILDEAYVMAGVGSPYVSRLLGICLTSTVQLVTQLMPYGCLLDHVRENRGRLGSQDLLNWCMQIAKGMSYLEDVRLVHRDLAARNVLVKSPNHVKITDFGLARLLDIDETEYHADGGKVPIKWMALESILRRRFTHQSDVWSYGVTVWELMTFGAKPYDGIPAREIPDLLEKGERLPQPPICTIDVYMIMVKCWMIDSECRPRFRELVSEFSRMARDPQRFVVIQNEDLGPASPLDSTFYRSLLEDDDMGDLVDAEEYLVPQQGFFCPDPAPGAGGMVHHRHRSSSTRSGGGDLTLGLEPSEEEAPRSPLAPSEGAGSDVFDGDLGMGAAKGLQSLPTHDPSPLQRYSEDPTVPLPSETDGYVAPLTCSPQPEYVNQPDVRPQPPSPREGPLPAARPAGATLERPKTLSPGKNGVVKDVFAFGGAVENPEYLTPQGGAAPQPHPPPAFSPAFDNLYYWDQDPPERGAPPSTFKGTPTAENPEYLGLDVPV

[3] = target: T2, Serine/threonine-protein kinase TNNI3K (Homo sapiens, UniProt Q59H18); assay: Inhibition of TNNI3K (unknown origin) using biotinylated CTnI as substrate by HTRF analysis; in short: as §1
T2 sequence (Q59H18 whole entry): T1 sequence (whole entry)

[4] = tested on: H9c2; assay: Inhibition of OGD-induced apoptosis in rat H9c2 cells incubated for 24 hrs by annexinV-FITC and PI staining based flow cytometry analysis; type: functional, cell-based; settings: dose 0.5-1 µM
[5] = tested on: H9c2; assay: Inhibition of OGD-induced apoptosis in rat H9c2 cells assessed as early apoptotic cells at 0.5 uM incubated for 24 hrs by annexinV-FITC and PI staining based flow cytometry analysis (reference value: 3.53 %); type: functional
[6] = tested on: H9c2; assay: Inhibition of OGD-induced apoptosis in rat H9c2 cells assessed as reduction in cytochromeC level by Western blot analysis; type: functional, cell-based; settings: dose 0.5-1 µM
In short: (§2)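 H9c2 cells under OGD were treated with saline or 0.5 or 1.0 µM inhibitor. Cells were trypsinised, washed in cold PBS, lysed in RIPA with sonication and centrifuged 30 min. Total protein was quantified and separated by SDS-PAGE, then transferred to PVDF. Blots were probed with primary and secondary antibodies and detected by ECL.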

[7] = tested on: H9c2; assay: Effect on TNNI3K expression in rat H9c2 cells at 0.5 to 1 uM by Western blot analysis; type: functional, cell-based; settings: dose 0.5-1 µM; in short: as §2
[8] = target: Mitogen-activated protein kinase 1 and 3 (ERK2 and ERK1) (Rattus norvegicus) (UniProt P63086+P21708); assay: Inhibition of ERK1/2 phosphorylation in rat H9c2 cells at 0.5 to 1 uM by Western blot analysis; type: cell-based; settings: dose 0.5-1 µM; in short: as §2
Mitogen-activated protein kinase 1 and 3 (ERK2 and ERK1) (Rattus norvegicus), sequence (P21708 whole entry, looked up): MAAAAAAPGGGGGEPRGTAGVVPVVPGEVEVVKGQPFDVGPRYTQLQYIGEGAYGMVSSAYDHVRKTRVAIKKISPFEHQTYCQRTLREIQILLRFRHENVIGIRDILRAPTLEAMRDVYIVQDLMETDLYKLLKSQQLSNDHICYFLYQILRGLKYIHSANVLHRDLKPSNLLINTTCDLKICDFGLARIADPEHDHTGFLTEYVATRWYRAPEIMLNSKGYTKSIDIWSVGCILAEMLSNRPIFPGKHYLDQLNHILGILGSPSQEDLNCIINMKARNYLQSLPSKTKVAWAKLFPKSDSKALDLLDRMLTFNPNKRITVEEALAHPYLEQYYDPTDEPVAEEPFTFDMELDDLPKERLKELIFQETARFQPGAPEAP
Mitogen-activated protein kinase 1 and 3 (ERK2 and ERK1) (Rattus norvegicus), sequence (P63086 whole entry, looked up): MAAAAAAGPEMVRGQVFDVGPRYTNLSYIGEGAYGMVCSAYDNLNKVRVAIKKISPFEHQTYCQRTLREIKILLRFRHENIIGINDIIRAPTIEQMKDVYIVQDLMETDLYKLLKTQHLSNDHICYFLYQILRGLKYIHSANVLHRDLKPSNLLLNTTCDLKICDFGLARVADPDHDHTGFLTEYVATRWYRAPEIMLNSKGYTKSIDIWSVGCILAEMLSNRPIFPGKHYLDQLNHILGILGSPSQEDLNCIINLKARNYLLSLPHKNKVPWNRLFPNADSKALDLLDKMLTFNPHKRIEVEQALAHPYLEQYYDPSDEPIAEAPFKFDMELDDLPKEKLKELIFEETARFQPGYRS

[9] = tested on: H9c2; assay: Inhibition of OGD-induced apoptosis in rat H9c2 cells assessed as reduction in caspase1 activation at 0.5 to 1 uM by Western blot analysis; type: functional, cell-based; settings: dose 0.5-1 µM; in short: as §2
[10] = tested on: H9c2; assay: Inhibition of OGD-induced apoptosis in rat H9c2 cells assessed as reduction in NLRP3 level at 0.5 to 1 uM by Western blot analysis; type: functional, cell-based; settings: dose 0.5-1 µM; in short: as §2
[11] = tested on: H9c2; assay: Inhibition of OGD-induced apoptosis in rat H9c2 cells assessed as reduction in IL-1beta level at 0.5 to 1 uM by Western blot analysis; type: functional, cell-based; settings: dose 0.5-1 µM; in short: as §2
[12] = tested on: H9c2; assay: Inhibition of OGD-induced apoptosis in rat H9c2 cells assessed as reduction in proIL-1beta level at 0.5 to 1 uM by Western blot analysis; type: functional, cell-based; settings: dose 0.5-1 µM; in short: as §2
[13] = tested on: H9c2; assay: Inhibition of OGD-induced apoptosis in rat H9c2 cells assessed as reduction in caspase1 level at 0.5 to 1 uM by immunofluorescence staining based fluorescence microscopy; type: functional, cell-based; settings: dose 0.5-1 µM
In short: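 In OGD-exposed H9c2 cells treated with 0.5 or 1.0 µM inhibitor, intracellular distribution and co-localisation of caspase-1 and NLRP3 were assessed by immunofluorescence microscopy.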

[14] = tested on: Mus musculus; assay: Cardioprotective activity in C57BL/6 mouse model of myocardial infarction assessed as reduction in left ventricular inflammatory cells at 25 mg/kg, ip administered for 28 days and measured on day 28 by H and E staining based fluorescence microscopy; type: functional, organism-based; settings: time 28.0 day
In short: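 MI made in male C57BL/6 mice (5-6 weeks) by permanent LAD ligation under ip ketamine (100mg/kg)/xylazine (10mg/kg), ventilated. Groups: sham, saline (NS), inhibitor 25 mg/kg ip every two days, n=4. Hearts examined after 28 days; TTC, Masson's trichrome and H&E staining of sections for infarct, collagen/scar, LV inflammatory cells and dilatation.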

[15] = tested on: Mus musculus; assay: In vivo inhibition of TNNI3K in C57BL/6 mouse at 25 mg/kg, ip administered for 28 days and measured on day 28 by immunohistochemical staining based fluorescence microscopy; type: functional, organism-based; settings: time 28.0 day
In short: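 Male C57BL/6 mice (5-6 weeks) with LAD-ligation MI; sham, saline or 25 mg/kg ip every two days, n=4, 28 days. Heart sections given EDTA (pH 8.0) or citrate (pH 6.0) microwave antigen retrieval, then primary antibody 30-40 min at 37°C. Detection by HRP polymer secondary with DAB (IHC) or fluorescent secondary (IF). Positive cells were quantified.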

**Q.** Which Activity [1] does the source give for CN(C)CCCN1CCc2c(sc3ncnc(Nc4ccc(N(C)C)c(NC(=O)c5ccco5)c4)c23)C1 here?
**A.** Its Activity is 28%.

**Q.** And the Activity [2]?
**A.** Its Activity is 96%.

**Q.** What about the IC50 [3] of the same molecule?
**A.** The IC50 was 240 nM.

**Q.** What about the inhibition [4] of the same molecule?
**A.** The inhibition was “Dose-dependent effect”.

**Q.** And the inhibition at 0.5 µM [5]?
**A.** Its inhibition at 0.5 µM is 3.59%.

**Q.** And the inhibition [6]?
**A.** The inhibition was “Dose-dependent effect”.

**Q.** And the inhibition [7]?
**A.** The inhibition was “inactive”.

**Q.** What about the inhibition [8] of the same molecule?
**A.** Its inhibition is “inactive”.

**Q.** And the inhibition [9]?
**A.** Its inhibition is “Active”.

**Q.** What about the inhibition [10] of the same molecule?
**A.** The inhibition was “Active”.

**Q.** And the inhibition [11]?
**A.** Its inhibition is “Active”.

**Q.** And the inhibition [12]?
**A.** Its inhibition is “inactive”.

**Q.** And the inhibition [13]?
**A.** The inhibition was “Active”.

**Q.** What about the Activity [14] of the same molecule?
**A.** The Activity was “Active”.

**Q.** What about the inhibition [15] of the same molecule?
**A.** The inhibition was “Active”.
